Test results reported in ChEMBL document CHEMBL1151747, “Orally bioavailable isothioureas block function of the chemokine receptor CXCR4 in vitro and in vivo” (J Med Chem, 2008).

Assays:
[1] = target: T1, C-X-C chemokine receptor type 4 (Homo sapiens, UniProt P61073); assay: Activity at CXCR4 in human CEM cells assessed as inhibition of CXCL12-induced calcium mobilization; type: functional, cell-based, CCRF-CEM
Outline: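 CEM cells are loaded with 4 µM Fluo-4 for 1 h at 37 °C, washed, then preincubated with antagonist for 2 h. Wells are run in quadruplicate on FLIPR.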

[2] = test system: Human immunodeficiency virus 1; assay: Antiviral activity against X4-tropic HIV1 3B assessed as inhibition of viral attachment; type: functional, organism-based; conditions: Human immunodeficiency virus 1, 3B
[3] = target: T1, C-X-C chemokine receptor type 4; assay: Displacement of [125I]CXCL12 from CXCR4 in human CEM cells; type: cell-based, CCRF-CEM
Outline: (§1)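 Scintillation proximity assay. Membranes come from CEM cells (human CXCR4) or IR983F cells (rat CXCR4), prepared by homogenization in 20 mM HEPES, 1 mM EDTA pH 7.4 and stored at -80 °C. Nonspecific binding is defined with 400 nM unlabeled CXCL12. Incubation is 2 h at room temperature with shaking, then scintillation counting.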

[4] = Fraction unbound in rat serum; type: ADME, cell-free
[5] = target: Cytochrome P450 2D6 (Homo sapiens, UniProt P10635); assay: Inhibition of CYP2D6; type: ADME
[6] = Intrinsic clearance in human liver microsomes; type: ADME, Microsome
Outline: (§2)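 Compound is incubated with human or rat liver microsomes; intrinsic clearance is given in µL min-1 mg-1.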

[7] = target: T2, Cytochrome P450 1A2 (Homo sapiens, UniProt P05177); assay: Inhibition of CYP1A2; type: ADME
T2 sequence (P05177 whole entry): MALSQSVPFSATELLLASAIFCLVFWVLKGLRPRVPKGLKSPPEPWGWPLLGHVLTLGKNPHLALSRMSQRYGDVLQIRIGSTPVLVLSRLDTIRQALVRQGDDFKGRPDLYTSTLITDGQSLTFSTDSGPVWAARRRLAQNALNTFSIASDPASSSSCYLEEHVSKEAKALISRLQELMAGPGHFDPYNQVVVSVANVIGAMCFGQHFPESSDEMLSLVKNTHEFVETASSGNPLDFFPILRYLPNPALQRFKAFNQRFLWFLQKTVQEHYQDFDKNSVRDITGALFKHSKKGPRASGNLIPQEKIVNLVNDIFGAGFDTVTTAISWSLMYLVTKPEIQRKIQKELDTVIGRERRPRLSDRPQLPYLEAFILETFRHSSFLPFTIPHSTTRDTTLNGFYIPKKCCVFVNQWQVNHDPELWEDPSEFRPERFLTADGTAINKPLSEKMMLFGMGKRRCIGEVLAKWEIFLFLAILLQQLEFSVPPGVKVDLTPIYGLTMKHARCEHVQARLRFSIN

[8] = Partition coefficient, log P of the compound; type: physicochemical; conditions: octanol/water
[9] = Solubility in pH 6.8 buffer; type: physicochemical
[10] = target: Cytochrome P450 2C19 (Homo sapiens, UniProt P33261); assay: Inhibition of CYP2C19; type: ADME
[11] = Fraction unbound in human serum; type: ADME, cell-free
[12] = Dissociation constant, pKa of the compound; type: physicochemical
[13] = target: Cytochrome P450 3A4 (Homo sapiens, UniProt P08684); assay: Inhibition of CYP3A4; type: ADME
[14] = target: Cytochrome P450 2C9 (Homo sapiens, UniProt P11712); assay: Inhibition of CYP2C9; type: ADME
[15] = target: C-X-C chemokine receptor type 4 (Rattus norvegicus, UniProt O08565); assay: Displacement of [125I]CXCL12 from CXCR4 in rat IR983F cells; type: cell-based; outline: as §1
[16] = Tmax in Lewis rat at 10 mg/kg, po; type: ADME, organism-based; set-up: dose 10 mg/kg, route oral; conditions: in vivo
[17] = Solubility in pH 1.0 buffer; type: physicochemical
[18] = Distribution coefficient, log D of the compound; type: physicochemical; conditions: octanol/water
[19] = Half life in Lewis rat at 10 mg/kg, po; type: ADME, organism-based; set-up: dose 10 mg/kg, route oral; conditions: in vivo
[20] = Intrinsic clearance in rat liver microsomes; type: ADME, Microsome; outline: as §2
[21] = Oral bioavailability in Lewis rat at 10 mg/kg; type: ADME, organism-based; conditions: in vivo

T1 sequence (P61073 whole entry): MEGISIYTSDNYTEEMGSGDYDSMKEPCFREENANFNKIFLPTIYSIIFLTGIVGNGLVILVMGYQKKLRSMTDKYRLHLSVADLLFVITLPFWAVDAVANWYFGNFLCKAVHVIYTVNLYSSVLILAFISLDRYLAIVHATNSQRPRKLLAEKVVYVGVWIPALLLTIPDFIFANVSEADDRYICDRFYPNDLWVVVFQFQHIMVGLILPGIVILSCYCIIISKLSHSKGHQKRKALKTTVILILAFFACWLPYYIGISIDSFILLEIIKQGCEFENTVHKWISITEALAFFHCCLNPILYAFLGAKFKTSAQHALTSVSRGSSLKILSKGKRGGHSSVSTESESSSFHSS
Sequence of Cytochrome P450 2C9 (P11712 whole entry): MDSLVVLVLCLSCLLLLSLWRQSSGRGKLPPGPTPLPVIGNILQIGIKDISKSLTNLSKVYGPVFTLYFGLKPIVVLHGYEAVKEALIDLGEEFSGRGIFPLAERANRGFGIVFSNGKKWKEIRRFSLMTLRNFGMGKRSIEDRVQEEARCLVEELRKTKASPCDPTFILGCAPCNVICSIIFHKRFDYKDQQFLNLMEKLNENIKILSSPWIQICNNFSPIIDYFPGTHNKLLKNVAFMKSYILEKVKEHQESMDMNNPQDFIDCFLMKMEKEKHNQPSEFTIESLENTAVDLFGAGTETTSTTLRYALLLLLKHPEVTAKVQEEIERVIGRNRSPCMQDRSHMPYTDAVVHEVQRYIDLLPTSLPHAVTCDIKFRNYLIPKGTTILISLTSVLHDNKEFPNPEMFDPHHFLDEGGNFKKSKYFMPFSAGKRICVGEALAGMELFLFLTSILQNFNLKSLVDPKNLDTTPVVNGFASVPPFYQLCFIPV
Sequence of C-X-C chemokine receptor type 4 (Rattus norvegicus, UniProt O08565) (O08565 whole entry): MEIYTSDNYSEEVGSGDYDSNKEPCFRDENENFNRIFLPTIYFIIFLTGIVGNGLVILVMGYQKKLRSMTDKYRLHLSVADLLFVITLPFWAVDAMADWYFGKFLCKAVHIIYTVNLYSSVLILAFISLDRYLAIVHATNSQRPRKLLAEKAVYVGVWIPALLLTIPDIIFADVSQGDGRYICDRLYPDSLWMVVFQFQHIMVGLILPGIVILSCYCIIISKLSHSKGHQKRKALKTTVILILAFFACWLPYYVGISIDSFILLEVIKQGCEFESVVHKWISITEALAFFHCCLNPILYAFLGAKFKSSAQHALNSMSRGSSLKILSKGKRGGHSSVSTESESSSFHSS
Sequence of Cytochrome P450 2D6 (P10635 whole entry): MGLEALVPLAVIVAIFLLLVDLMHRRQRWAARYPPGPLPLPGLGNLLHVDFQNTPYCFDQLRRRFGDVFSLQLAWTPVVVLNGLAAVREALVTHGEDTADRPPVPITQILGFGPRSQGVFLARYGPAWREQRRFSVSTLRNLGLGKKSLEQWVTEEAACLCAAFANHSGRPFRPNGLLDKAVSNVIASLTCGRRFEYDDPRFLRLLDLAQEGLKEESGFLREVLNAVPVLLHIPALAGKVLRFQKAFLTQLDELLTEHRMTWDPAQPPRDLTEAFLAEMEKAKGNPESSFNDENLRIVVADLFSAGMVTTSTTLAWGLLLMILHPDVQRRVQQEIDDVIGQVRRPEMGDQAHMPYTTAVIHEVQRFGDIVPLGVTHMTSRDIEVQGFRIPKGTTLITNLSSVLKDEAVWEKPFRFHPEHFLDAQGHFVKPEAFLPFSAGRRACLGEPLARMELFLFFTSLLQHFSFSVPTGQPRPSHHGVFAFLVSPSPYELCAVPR
Sequence of Cytochrome P450 3A4 (P08684 whole entry): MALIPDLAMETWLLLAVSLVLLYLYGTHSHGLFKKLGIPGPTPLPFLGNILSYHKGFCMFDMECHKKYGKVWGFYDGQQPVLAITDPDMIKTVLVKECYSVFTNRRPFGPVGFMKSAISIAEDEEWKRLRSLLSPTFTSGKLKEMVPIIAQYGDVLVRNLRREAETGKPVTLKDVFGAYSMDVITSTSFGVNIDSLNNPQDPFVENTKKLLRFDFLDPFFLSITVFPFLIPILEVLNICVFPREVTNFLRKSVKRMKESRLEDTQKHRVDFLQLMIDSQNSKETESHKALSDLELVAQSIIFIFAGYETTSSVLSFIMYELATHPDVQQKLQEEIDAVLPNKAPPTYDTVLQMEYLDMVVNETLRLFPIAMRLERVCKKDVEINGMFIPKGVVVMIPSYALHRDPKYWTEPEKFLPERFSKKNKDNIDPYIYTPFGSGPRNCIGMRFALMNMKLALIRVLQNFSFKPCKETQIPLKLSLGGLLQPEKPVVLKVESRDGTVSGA
Sequence of Cytochrome P450 2C19 (P33261 whole entry): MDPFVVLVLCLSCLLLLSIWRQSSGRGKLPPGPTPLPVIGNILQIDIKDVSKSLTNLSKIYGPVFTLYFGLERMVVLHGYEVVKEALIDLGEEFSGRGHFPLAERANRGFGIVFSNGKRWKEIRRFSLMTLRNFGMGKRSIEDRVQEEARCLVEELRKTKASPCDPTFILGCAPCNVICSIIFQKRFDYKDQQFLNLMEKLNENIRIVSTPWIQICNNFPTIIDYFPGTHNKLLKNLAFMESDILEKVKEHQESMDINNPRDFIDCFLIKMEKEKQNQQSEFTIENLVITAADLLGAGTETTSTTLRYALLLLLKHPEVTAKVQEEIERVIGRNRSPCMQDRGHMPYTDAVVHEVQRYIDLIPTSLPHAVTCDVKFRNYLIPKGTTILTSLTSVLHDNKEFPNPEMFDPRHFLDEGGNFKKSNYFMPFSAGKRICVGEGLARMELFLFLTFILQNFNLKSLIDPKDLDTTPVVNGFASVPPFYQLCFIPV

Row | SMILES | IC50 [1] [nM] | IC50 [2] [nM] | IC90 [2] [nM] | IC50 [3] [nM] | further results
1 | CCCCCCNC(=NC1CCCCC1)SCC1=CSC2=NCCN12 | 75 | – | – | 855 | –
2 | CN(/C(=N/C1CCCCC1)SCC1=CSC2=NCCN12)C1CCCCC1 | 931 | > 100000 | > 100000 | 3380 | –
3 | CC1(C)CN2C(CS/C(=N\C3CCCCC3)NC3CCCCC3)=CSC2=N1 | – | 7 | 100 | – | fraction unbound [4]: 0.46; IC50 [5]: 400 nM; microsomal CLint [6]: 149 µL/min/mg; IC50 [7]: > 10000 nM; logP [8]: 4.5; solubility [9]: > 5000 µg/mL; IC50 [10]: 5200 nM; fraction unbound [11]: 0.2; pKa [12]: 8; IC50 [13]: > 10000 nM; IC50 [14]: > 10000 nM; IC50 [15]: 11 nM; Tmax [16]: 0.5 h; solubility [17]: > 5000 µg/mL; logD [18]: 1.2; half-life [19]: 7.6 h; microsomal CLint [20]: 342 µL/min/mg; bioavailability [21]: 32%
4 | c1ccc(CS/C(=N\C2CCCCC2)NC2CCCCC2)cc1 | > 10000 | – | – | > 10000 | –
5 | CC(C)/N=C(/NC(C)C)SCC1=CSC2=NCCN12 | – | – | – | > 10000 | –
6 | C1=C(CSC(=NC2CCCCC2)NC2CCCC2)N2CCN=C2S1 | 173 | 470 | > 100000 | 372 | –
7 | c1ccc(CNC(=NC2CCCCC2)SCC2CSC3=NCCN32)cc1 (configuration not stated) | 2220 | – | – | 10000 | –

Continued by falling IC50 [3], values first:

Row | IC50 [1] [nM] | IC50 [2] [nM] | IC90 [2] [nM] | IC50 [3] [nM] | SMILES | further results
8 | 57 | – | – | 185 | C1=C(CS/C(=N\C2CCCCC2)NC2CCCCC2)N2CCCN=C2S1 | –
9 | 6.6 | 40 | 1140 | 28 | C1=C(CSC(=NC2CCCCC2)NC2CCCCCC2)N2CCN=C2S1 | –
10 | 5.3 | – | – | 27 | C1=C(CS/C(=N\C2CCCCCCC2)NC2CCCCCCC2)N2CCN=C2S1 | –
11 | 3.1 | 50 | 820 | 25 | C1=C(CS/C(=N\C2CCCCCC2)NC2CCCCCC2)N2CCN=C2S1 | –
